Experimental data taken from ChEMBL document CHEMBL5214993, “Fragment Optimization of Reversible Binding to the Switch II Pocket on KRAS Leads to a Potent, In Vivo Active KRASG12C Inhibitor” (J Med Chem, 2022).
Calls of active or inactive are those of the source. No cut-off for these calls is given here.

Columns and labels:
[1] = Binding affinity to KRAS G12V/S39C-BIT mutant (unknown origin) assessed as dissociation constant by HSQC NMR spectroscopy analysis; set-up: species or system Homo sapiens
[2] = biological target: SOS1-KRAS (Homo sapiens, UniProt P01116, G12C)
[3] = system: GTPase KRas (Homo sapiens), P01116 [G12C]
[4] = biological target: GTPase KRas (Homo sapiens, UniProt P01116, G12C)
[5] = biological target: GTPase KRas (Homo sapiens, UniProt P01116, G12V); experiment: Binding affinity to KRAS G12V mutant (unknown origin) assessed as dissociation constant by HSQC NMR spectroscopy analysis
Procedure, shortened: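 KD was fitted from chemical shift perturbations and reported as mean ± SD. Reported as <10 μM when shifts were near saturation at the first point, >2000 μM when dose-responsive but unfittable, and >10,000 μM when there were no shifts at 500 μM.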

[6] = biological target: GTPase KRas (Homo sapiens, UniProt P01116, G12D); experiment: Binding affinity to KRAS G12D mutant (unknown origin) assessed as dissociation constant by HSQC NMR spectroscopy analysis
[7] = Toxicity in NOG mouse assessed as change in body weight at 40 to 80 mg/kg, ip; format: organism-based; conditions: in vivo, dose 40-80 mg/kg
Procedure, shortened: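 Female NOG mice with subcutaneous NCI-H358 xenografts, randomized at mean 160 mm3 into groups of n = 8. Dosed ip 40 mg/kg once weekly or 40 mg/kg on 2 consecutive days weekly, in 25% HP-γ-CD at 10 mL/kg, with a vehicle control group. Body weight recorded daily.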

[8] = cells; conditions: Homo sapiens, GP2d, 120 h
[9] = system: NCI-H358; experiment: Antiproliferative activity against human NCI-H358 cells harboring KRAS G12C mutant incubated for 3 days by celltiter glo luminescent assay; format: functional, cell-based; conditions: NCI-H358, 72 h
[10] = system: LS-513; experiment: cells; conditions: Homo sapiens, LS-513, 120 h
[11] = system: NCI-H358; experiment: Antitumor activity against human NCI-H358 cells xenografted in NOG mouse model assessed as induction of apoptosis at 40 mg/kg, ip administered for 3 days and measured at 6 hrs post last dose; format: functional, organism-based; conditions: time 3.0 day
Procedure, shortened: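 Female NOG mice, 7–8 weeks old, bearing subcutaneous NCI-H358 tumors (5 million cells in Matrigel, right flank), randomized at mean 180 mm3, n = 5 per group and time point. […] Tumors frozen 6 h after last dose; cleaved caspase 3 measured in tumor lysates.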

[12] = system: NCI-H358; experiment: Antiproliferative activity against human NCI-H358; format: functional, cell-based

GTPase KRas (Homo sapiens), P01116 [G12C], sequence (P01116 whole entry G12C): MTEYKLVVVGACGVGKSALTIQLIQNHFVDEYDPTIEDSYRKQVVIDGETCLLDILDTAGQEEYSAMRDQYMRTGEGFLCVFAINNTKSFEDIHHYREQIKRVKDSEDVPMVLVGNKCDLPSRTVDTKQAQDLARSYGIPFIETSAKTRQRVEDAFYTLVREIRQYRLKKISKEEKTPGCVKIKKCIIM
GTPase KRas (Homo sapiens, UniProt P01116, G12C), sequence (P01116 whole entry G12C): as above
SOS1-KRAS, sequence (P01116 whole entry G12C, looked up): as the sequence (P01116 whole entry G12C) above
GTPase KRas (Homo sapiens, UniProt P01116, G12V), sequence (P01116 whole entry G12V): as the sequence (P01116 whole entry G12C) above, with C12V counted along it
GTPase KRas (Homo sapiens, UniProt P01116, G12D), sequence (P01116 whole entry G12D): as the sequence (P01116 whole entry G12C) above, with C12D counted along it

Kd [1] [µM]	SMILES	Kd [5] [µM]	also measured
> 2000	N#Cc1csc2c1CCCC2		
	C=CC(=O)Nc1ccc(-c2noc([C@@]3(C)CCCc4sc(N)c(C#N)c43)n2)cc1		IC50 [2]: > 10 µM; Kinact [3]: 0.7 h⁻¹; Ki [4]: 24.1 µM
143	CCc1c(C)sc(N)c1C#N		
> 10000	N#Cc1ccsc1N		
116	N#Cc1c(N)sc2c1CCCC2		
715	Nc1nc2c(s1)CCCC2		
	Cc1noc(C2(C)CCCc3sc(N)c(C#N)c32)n1 (stereo not given)	20	
	C[C@]1(c2nc(-c3ccc(N)cc3)no2)CCCc2sc(N)c(C#N)c21	< 10	Kd [6]: > 2000 µM
1220	Nc1nc2c(C(F)(F)F)cccc2s1		
> 10000	CN(C)c1cccc2cccc(Cl)c12		
	C=CC(=O)Nc1cccc(-c2noc([C@@]3(C)CCCc4sc(N)c(C#N)c43)n2)c1		IC50 [2]: > 10 µM; Kinact [3]: 1.1 h⁻¹; Ki [4]: 8.6 µM
	CC1(C(=O)O)CCCc2sc(N)c(C#N)c21 (stereo not given)	1160	
	C[C@]1(c2nc(-c3cccc(N)c3)no2)CCCc2sc(N)c(C#N)c21	< 10	Kd [6]: > 2000 µM
	C=CC(=O)N1CCN(c2cc(-c3noc([C@@]4(C)CCCc5sc(N)c(C#N)c54)n3)nc(N3CCN(C)C[C@@H]3C)c2)CC1		Activity [7]: Toxic; EC50 [8]: > 4 µM; EC50 [9]: 0.026 µM; EC50 [10]: > 4 µM; Activity [11]: Active
	CC1(C(=O)Nc2ccccc2)CCCc2sc(N)c(C#N)c21 (stereo not given)	1180	
> 10000	Oc1cccc(F)c1-c1ncccc1F		
	N#Cc1c(N)sc2c1C(C(=O)Nc1ccccc1)CCC2 (stereo not given)	1270	
	CNC(=O)C1(C)CCCc2sc(N)c(C#N)c21 (stereo not given)	> 2000	
21	CC1CCCc2sc(N)c(C#N)c21 (stereo not given)		
	C=CC(=O)N1CCN(c2cccc(-c3noc([C@@]4(C)CCCc5sc(N)c(C#N)c54)n3)c2)CC1		IC50 [2]: 3.29 µM; Kinact [3]: 0.3 h⁻¹; Ki [4]: 7.5 µM
> 10000	COC(=O)c1c(N)sc2c1CCCC2		
162	N#Cc1c(N)sc2c1CCCCC2		
297	N#Cc1c(N)sc2ccccc12		
193	N#Cc1c(N)sc2c1CCC2		
	C=CC(=O)N1CCN(c2nc(=O)n(-c3c(C)ccnc3C(C)C)c3nc(-c4c(O)cccc4F)c(F)cc23)[C@@H](C)C1 [SOTORASIB]		EC50 [9]: 0.0064 µM; EC50 [12]: 0.006 µM

SMILES	Kd [1] [µM]	Kd [5] [µM]	also measured
CC1(C)CCCc2sc(N)c(C#N)c21	< 10	15	
